Source: ChEMBL document CHEMBL1122501, “Potential antiatherosclerotic agents. 2. (Aralkylamino)- and (alkylamino) benzoic acid analogues of cetaben” (1983)
Where “and” joins values, the source holds several entries; their conditions need not be identical. Identical values can stand only once.

How the values were obtained:
Rattus norvegicus [1] = test: In vivo Triglyceride lowering activity at dose as 0.025 % of the diet; format: functional
Procedure, shortened: (§1)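 Male CFE or CD-1 Sprague-Dawley rats, 140-150 g; 8 per control group, 4 per test group. Compound mixed into ground chow (w/w) via MeOH-CHCl3 (1:3) solution, solvent evaporated; controls got solvent-treated chow. Fed ad libitum 5 days, food intake monitored, killed fed and bled. Serum sterols and triglycerides by adapted autoanalyzer methods; mean percent of control, Student's t test.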

Rattus norvegicus [2] = test: In vivo sterol lowering activity dosed at 0.10 % of the diet; format: functional; procedure, shortened: as §1
Rattus norvegicus [3] = test: In vivo Sterol lowering activity at dose as 0.05 % of the diet; format: functional; procedure, shortened: as §1
Rattus norvegicus [4] = test: In vivo triglyceride lowering activity dosed at 0.10 % of the diet; format: functional; procedure, shortened: as §1
Rattus norvegicus [5] = test: In vivo Sterol lowering activity at dose as 0.025 % of the diet; format: functional; procedure, shortened: as §1
Rattus norvegicus [6] = test: In vivo triglyceride lowering activity dosed at 0.05 % of the diet; format: functional; procedure, shortened: as §1
[7] = target: T1, Sterol O-acyltransferase 1 (Rattus norvegicus) (UniProt O70536); test: In vitro inhibitory activity against acyl coenzyme A:cholesterol acyltransferase (ACAT); parameters: concentration or dose not given beside the values; conditions: concentration not given here
T1 sequence (whole entry): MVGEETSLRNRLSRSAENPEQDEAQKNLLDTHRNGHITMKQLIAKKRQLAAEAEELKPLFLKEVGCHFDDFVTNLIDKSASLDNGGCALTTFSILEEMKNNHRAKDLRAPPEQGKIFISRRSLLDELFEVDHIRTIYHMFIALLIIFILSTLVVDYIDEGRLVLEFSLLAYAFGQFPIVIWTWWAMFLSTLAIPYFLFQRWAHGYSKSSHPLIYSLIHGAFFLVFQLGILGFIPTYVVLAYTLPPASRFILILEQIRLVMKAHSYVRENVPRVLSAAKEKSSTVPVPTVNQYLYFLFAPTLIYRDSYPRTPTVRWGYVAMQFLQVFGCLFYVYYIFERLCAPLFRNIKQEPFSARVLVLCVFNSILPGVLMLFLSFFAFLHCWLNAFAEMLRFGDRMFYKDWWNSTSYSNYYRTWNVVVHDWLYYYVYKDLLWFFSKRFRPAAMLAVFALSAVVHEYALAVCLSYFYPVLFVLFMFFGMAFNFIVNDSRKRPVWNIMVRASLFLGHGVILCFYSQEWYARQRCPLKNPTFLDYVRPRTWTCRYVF
Procedure, shortened: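 ACAT enzyme from rat adrenal homogenate in 0.2 M KH2PO4 buffer pH 7.4, 1000g 15 min 5 °C supernatant (microsomal fraction). Supernatant + BSA (50 mg/mL) + compound at final 5.2 μg/mL + buffer preincubated 10 min 37 °C; [14C]oleoyl-CoA (0.4 μCi) added, 30 min 37 °C. Lipids extracted, TLC; cholesteryl ester zone counted. Mean % inhibition vs no-compound control; Student's t test.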

Rattus norvegicus [8] = test: In vivo Triglyceride lowering activity at dose as 0.03 % of the diet.; format: functional; procedure, shortened: as §1
Rattus norvegicus [9] = test: In vivo triglyceride lowering activity, dosed at 0.01 % of the diet.; format: functional; procedure, shortened: as §1
Rattus norvegicus [10] = test: In vivo Sterol lowering activity at dose as 0.03 % of the diet; format: functional; procedure, shortened: as §1
Rattus norvegicus [11] = test: In vivo Sterol lowering activity at dose as 0.10 % of the diet.; format: functional; procedure, shortened: as §1
Rattus norvegicus [12] = test: In vivo Sterol lowering activity at dose as 0.01 % of the diet.; format: functional; procedure, shortened: as §1
Rattus norvegicus [13] = test: In vivo triglyceride lowering activity, dosed at 0.10 % of the diet.; format: functional; procedure, shortened: as §1
Rattus norvegicus [14] = test: In vivo triglyceride lowering activity, dosed at 0.03 % of the diet; format: functional; procedure, shortened: as §1
Rattus norvegicus [15] = test: In vivo Triglyceride lowering activity at dose as 0.01 % of the diet; format: functional; procedure, shortened: as §1

CCCCCCCCC/C=C/CCCNc1ccc(C(=O)O)cc1
Diet (Rattus norvegicus [1]): 85%
serum sterol, percent of control (Rattus norvegicus [2]): <79%
Diet (Rattus norvegicus [3]): <83%
serum triglycerides, percent of control (Rattus norvegicus [4]): 75%
Diet (Rattus norvegicus [5]): <86%
Diet (Rattus norvegicus [6]): 97%

O=C(O)c1ccc(NCCCc2ccccc2)cc1
Diet (Rattus norvegicus [1]): 64%
serum sterol, percent of control (Rattus norvegicus [2]): 81%
Diet (Rattus norvegicus [3]): 75%
inhibition [7]: 18%
serum triglycerides, percent of control (Rattus norvegicus [4]): 68%
Diet (Rattus norvegicus [5]): 81%
Diet (Rattus norvegicus [6]): 51%

CCCCCCCCCC/C=C/CCCNc1ccc(C(=O)O)cc1
Diet (Rattus norvegicus [1]): 86%
serum sterol, percent of control (Rattus norvegicus [2]): <79%
Diet (Rattus norvegicus [3]): <82%
serum triglycerides, percent of control (Rattus norvegicus [4]): 83%
Diet (Rattus norvegicus [5]): <84%
Diet (Rattus norvegicus [6]): <83%

CCCCCCCCCCCCCCCCCCNc1ccc(C(=O)O)cc1
Diet (Rattus norvegicus [1]): <70%
serum sterol, percent of control (Rattus norvegicus [2]): <82%
Diet (Rattus norvegicus [3]): 94%
serum triglycerides, percent of control (Rattus norvegicus [4]): <60%
Diet (Rattus norvegicus [5]): <86%
Diet (Rattus norvegicus [6]): <71%

O=C(O)c1ccc(NCCCc2ccc(F)cc2)cc1
Diet (Rattus norvegicus [8]): 90%
Diet (Rattus norvegicus [9]): 94%
inhibition [7]: 16%
Diet (Rattus norvegicus [10]): 82%
serum sterol, percent of control (Rattus norvegicus [11]): 82%
serum triglycerides, percent of control (Rattus norvegicus [4]): 61%
serum sterol, percent of control (Rattus norvegicus [12]): 83%

CCCCCCNc1ccc(C(=O)OCC)cc1
Diet (Rattus norvegicus [13]): 86%
Diet (Rattus norvegicus [3]): 80%
serum sterol, percent of control (Rattus norvegicus [11]): 87%
Diet (Rattus norvegicus [5]): 79%
Diet (Rattus norvegicus [6]): 76% and 73%

O=C(O)c1ccc(NCc2ccc(Cl)cc2)cc1
Diet (Rattus norvegicus [8]): 72%
serum sterol, percent of control (Rattus norvegicus [2]): 71%
Diet (Rattus norvegicus [9]): 98%
Diet (Rattus norvegicus [10]): 80%
serum triglycerides, percent of control (Rattus norvegicus [4]): 52%
serum sterol, percent of control (Rattus norvegicus [12]): 89%

CCCCCCCCCCCCCNc1ccc(C(=O)O)cc1
Diet (Rattus norvegicus [1]): <54%
serum sterol, percent of control (Rattus norvegicus [2]): <84%
Diet (Rattus norvegicus [3]): <87%
serum triglycerides, percent of control (Rattus norvegicus [4]): <60%
Diet (Rattus norvegicus [5]): 95%
Diet (Rattus norvegicus [6]): <36%

CCCCCCCCC/C=C/CCCNc1ccc(C(=O)OCC)cc1
serum sterol, percent of control (Rattus norvegicus [2]): <83%
Diet (Rattus norvegicus [3]): <85%
inhibition [7]: < 51%
serum triglycerides, percent of control (Rattus norvegicus [14]): 75%
Diet (Rattus norvegicus [15]): 78%
serum triglycerides, percent of control (Rattus norvegicus [4]): 79%
Diet (Rattus norvegicus [5]): <88%

C=CCCCCCCCC/C=C/CCCNc1ccc(C(=O)OCC)cc1
Diet (Rattus norvegicus [1]): 90%
serum sterol, percent of control (Rattus norvegicus [2]): <85%
Diet (Rattus norvegicus [3]): <85%
inhibition [7]: < 50%
serum triglycerides, percent of control (Rattus norvegicus [4]): 64%
Diet (Rattus norvegicus [5]): <87%
Diet (Rattus norvegicus [6]): 76%

CCCCCCCCCCCCCCCCNc1ccc(C(=O)OCC)cc1
Diet (Rattus norvegicus [1]): <70%
serum sterol, percent of control (Rattus norvegicus [2]): 98%
Diet (Rattus norvegicus [3]): 103%
inhibition [7]: 8%
serum triglycerides, percent of control (Rattus norvegicus [4]): <69%
Diet (Rattus norvegicus [5]): 109%
Diet (Rattus norvegicus [6]): <54%

CCCCCCCCCCCCCCCNc1ccc(C(=O)OCC)cc1
Diet (Rattus norvegicus [1]): 88%
serum sterol, percent of control (Rattus norvegicus [2]): 86%
Diet (Rattus norvegicus [3]): <84%
serum triglycerides, percent of control (Rattus norvegicus [4]): <62%
Diet (Rattus norvegicus [5]): <91%
Diet (Rattus norvegicus [6]): <76%

O=C(O)c1ccc(NCCCCCCc2cccs2)cc1
serum sterol, percent of control (Rattus norvegicus [2]): 76%
inhibition [7]: 31%
Diet (Rattus norvegicus [10]): 83%
serum triglycerides, percent of control (Rattus norvegicus [14]): 63%
Diet (Rattus norvegicus [15]): 58%
serum triglycerides, percent of control (Rattus norvegicus [4]): 57%
serum sterol, percent of control (Rattus norvegicus [12]): 90%

CCCCCCCC/C=C\CCCCCCCCNc1ccc(C(=O)O)cc1
Diet (Rattus norvegicus [1]): <72%
serum sterol, percent of control (Rattus norvegicus [2]): <75%
Diet (Rattus norvegicus [3]): 85%
serum triglycerides, percent of control (Rattus norvegicus [4]): <63%
Diet (Rattus norvegicus [5]): <88%
Diet (Rattus norvegicus [6]): <58%

Cc1ccc(CCC(=O)Nc2ccc(C(=O)O)cc2)cc1
Diet (Rattus norvegicus [8]): 97%
Diet (Rattus norvegicus [13]): 70%
Diet (Rattus norvegicus [9]): 75%
inhibition [7]: 0%
Diet (Rattus norvegicus [10]): 83%
serum sterol, percent of control (Rattus norvegicus [11]): 91%
serum sterol, percent of control (Rattus norvegicus [12]): 94%

CCCCCCCCCCCCCCCCCCCNc1ccc(C(=O)O)cc1
Diet (Rattus norvegicus [1]): <52%
serum sterol, percent of control (Rattus norvegicus [2]): 100%
Diet (Rattus norvegicus [3]): 96%
serum triglycerides, percent of control (Rattus norvegicus [4]): <46%
Diet (Rattus norvegicus [5]): 90%
Diet (Rattus norvegicus [6]): <46%

CCCCCCCC/C=C\CCCCCCCCNc1ccc(C(=O)OCC)cc1
Diet (Rattus norvegicus [1]): <68%
serum sterol, percent of control (Rattus norvegicus [2]): <96%
Diet (Rattus norvegicus [3]): 99%
serum triglycerides, percent of control (Rattus norvegicus [4]): 77%
Diet (Rattus norvegicus [5]): <95%
Diet (Rattus norvegicus [6]): <57%

O=C(OCC(O)CO)c1ccc(NCCCc2ccc(Cl)cc2)cc1 (stereo not drawn)
Diet (Rattus norvegicus [8]): 63%
serum sterol, percent of control (Rattus norvegicus [2]): 81%
Diet (Rattus norvegicus [9]): 78%
inhibition [7]: 17%
Diet (Rattus norvegicus [10]): 88%
serum triglycerides, percent of control (Rattus norvegicus [4]): 57%
serum sterol, percent of control (Rattus norvegicus [12]): 97%

CCOC(=O)c1ccc(NCCCc2cccc(Br)c2)cc1
Diet (Rattus norvegicus [13]): 63%
Diet (Rattus norvegicus [9]): 74%
inhibition [7]: 50%
Diet (Rattus norvegicus [10]): 84%
serum sterol, percent of control (Rattus norvegicus [11]): 94%
serum triglycerides, percent of control (Rattus norvegicus [14]): 60%
serum sterol, percent of control (Rattus norvegicus [12]): 84%

CCOC(=O)c1ccc(NCCCc2ccc([N+](=O)[O-])cc2)cc1
Diet (Rattus norvegicus [8]): 84%
serum sterol, percent of control (Rattus norvegicus [2]): 85%
Diet (Rattus norvegicus [13]): 73%
Diet (Rattus norvegicus [9]): 81%
inhibition [7]: 19%
Diet (Rattus norvegicus [10]): 81%
serum sterol, percent of control (Rattus norvegicus [12]): 85%

C=CCCCCCCCC/C=C/CCCNc1ccc(C(=O)O)cc1
Diet (Rattus norvegicus [1]): <71%
serum sterol, percent of control (Rattus norvegicus [2]): <80%
Diet (Rattus norvegicus [3]): <81%
serum triglycerides, percent of control (Rattus norvegicus [4]): 88%
Diet (Rattus norvegicus [5]): <86%
Diet (Rattus norvegicus [6]): 79%

CCCCCCCCCCCCCCNc1ccc(C(=O)O)cc1
Diet (Rattus norvegicus [1]): <65%
serum sterol, percent of control (Rattus norvegicus [2]): 89%
Diet (Rattus norvegicus [3]): 90%
serum triglycerides, percent of control (Rattus norvegicus [4]): <53%
Diet (Rattus norvegicus [5]): 93%
Diet (Rattus norvegicus [6]): <50%

O=C([O-])c1ccc(NCc2ccc(Cl)cc2)cc1.[Na+]
Diet (Rattus norvegicus [9]): 70%
Diet (Rattus norvegicus [10]): 90%
serum sterol, percent of control (Rattus norvegicus [11]): 83%
serum triglycerides, percent of control (Rattus norvegicus [14]): 61%
serum triglycerides, percent of control (Rattus norvegicus [4]): 67%
serum sterol, percent of control (Rattus norvegicus [12]): 91%

CCCCCCCCCCCCNc1ccc(C(=O)O)cc1
serum sterol, percent of control (Rattus norvegicus [2]): <89%
Diet (Rattus norvegicus [3]): <80%
serum triglycerides, percent of control (Rattus norvegicus [14]): <40%
Diet (Rattus norvegicus [15]): <51%
serum triglycerides, percent of control (Rattus norvegicus [4]): <32%
Diet (Rattus norvegicus [5]): <86%
